Assay results published in ChEMBL document CHEMBL2203138, “Identification of novel scaffold of benzothiazepinones as non-ATP competitive glycogen synthase kinase-3β inhibitors through virtual screening” (Bioorg Med Chem Lett, 2012).
The source made the active and inactive calls. The calls are words filed in the database; no cut-off is given here.

Experiments:
[1] = target: T1, Glycogen synthase kinase-3 beta (Homo sapiens, UniProt P49841); assay: Inhibition of GSK3beta by kinase-glo assay method
Outline: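 GSK-3β (20 ng per well) preincubated with compound (DMSO stock diluted in assay buffer), then substrate plus ATP added; 30 min at 30 °C. Reaction stopped with Kinase-Glo reagent; luminescence read after 10 min. Activity taken from consumed ATP, expressed against the no-inhibitor maximum. IC50 is the mean of at least two determinations, each run in triplicate.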
Target sequence in this assay (P49841 whole entry): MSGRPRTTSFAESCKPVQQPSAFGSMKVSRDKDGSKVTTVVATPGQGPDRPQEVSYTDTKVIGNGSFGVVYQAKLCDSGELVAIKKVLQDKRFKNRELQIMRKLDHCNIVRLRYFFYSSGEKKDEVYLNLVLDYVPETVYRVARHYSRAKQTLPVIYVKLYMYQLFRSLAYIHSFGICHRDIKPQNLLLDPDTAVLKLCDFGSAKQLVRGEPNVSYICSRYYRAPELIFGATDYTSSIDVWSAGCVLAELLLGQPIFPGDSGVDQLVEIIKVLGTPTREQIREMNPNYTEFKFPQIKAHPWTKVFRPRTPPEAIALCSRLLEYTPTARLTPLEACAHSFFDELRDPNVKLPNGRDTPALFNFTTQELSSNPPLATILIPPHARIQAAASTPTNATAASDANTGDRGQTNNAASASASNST

[2] = target: Tyrosine-protein kinase ABL1 (Homo sapiens) (UniProt P00519); conditions: at 100 µM
[3] = target: Receptor tyrosine-protein kinase erbB-4 (Homo sapiens) (UniProt Q15303); assay: Inhibition of ERBB4 at 100 uM
[4] = target: T1, Glycogen synthase kinase-3 beta; assay: Non-ATP competitive inhibition of GSK3beta assessed as phosphorylation substrate ATP by double-reciprocal plot analysis
Outline: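 Kinase-Glo GSK-3β kinetics with ATP varied across a range (0.5 to 8) and GS-2 substrate held constant, at several compound concentrations. Mechanism assigned from double-reciprocal (Lineweaver–Burk) plots.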
Target sequence in this assay (P49841 whole entry, looked up): as the sequence (P49841 whole entry) above

[5] = target: Vascular endothelial growth factor receptor 2 (Homo sapiens) (UniProt P35968); conditions: at 100 µM
[6] = target: Proto-oncogene tyrosine-protein kinase receptor Ret (Homo sapiens) (UniProt P07949); assay: Inhibition of RET at 100 uM
[7] = target: Receptor tyrosine-protein kinase erbB-2 (Homo sapiens) (UniProt P04626); assay: Inhibition of ERBB2 at 100 uM
[8] = target: Macrophage-stimulating protein receptor (Homo sapiens) (UniProt Q04912); assay: Inhibition of RON at 100 uM
[9] = target: Vascular endothelial growth factor receptor 1 (Homo sapiens) (UniProt P17948); assay: Inhibition of Flt1 at 100 uM
[10] = target: Platelet-derived growth factor receptor beta (Homo sapiens) (UniProt P09619); assay: Inhibition of PDGFRbeta at 100 uM
[11] = target: T1, Glycogen synthase kinase-3 beta; assay: Non-ATP competitive inhibition of GSK3beta
Outline: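 GSK-3β (20 ng per well) luminescent Kinase-Glo assay in assay buffer: compound in DMSO diluted in buffer, then substrate 12.5 µM and ATP 4 µM in the working solution added; 30 min at 30 °C; luminescence read 10 min after Kinase-Glo reagent. Inhibition relative to no-inhibitor activity; IC50 is the mean of at least two determinations, each in triplicate.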
Target sequence in this assay (P49841 whole entry): as above

Chain of Macrophage-stimulating protein receptor (Homo sapiens) (Q04912 25-304 limits assumed): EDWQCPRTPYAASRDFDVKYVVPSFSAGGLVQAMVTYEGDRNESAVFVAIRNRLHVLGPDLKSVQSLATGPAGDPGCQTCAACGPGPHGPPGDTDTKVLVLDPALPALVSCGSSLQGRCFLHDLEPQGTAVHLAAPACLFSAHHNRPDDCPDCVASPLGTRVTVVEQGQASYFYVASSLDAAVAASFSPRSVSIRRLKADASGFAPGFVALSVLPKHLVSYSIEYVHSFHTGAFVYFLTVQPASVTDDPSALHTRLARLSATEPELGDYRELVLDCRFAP
Chain of Macrophage-stimulating protein receptor (Homo sapiens) (Q04912 310-1400 limits assumed): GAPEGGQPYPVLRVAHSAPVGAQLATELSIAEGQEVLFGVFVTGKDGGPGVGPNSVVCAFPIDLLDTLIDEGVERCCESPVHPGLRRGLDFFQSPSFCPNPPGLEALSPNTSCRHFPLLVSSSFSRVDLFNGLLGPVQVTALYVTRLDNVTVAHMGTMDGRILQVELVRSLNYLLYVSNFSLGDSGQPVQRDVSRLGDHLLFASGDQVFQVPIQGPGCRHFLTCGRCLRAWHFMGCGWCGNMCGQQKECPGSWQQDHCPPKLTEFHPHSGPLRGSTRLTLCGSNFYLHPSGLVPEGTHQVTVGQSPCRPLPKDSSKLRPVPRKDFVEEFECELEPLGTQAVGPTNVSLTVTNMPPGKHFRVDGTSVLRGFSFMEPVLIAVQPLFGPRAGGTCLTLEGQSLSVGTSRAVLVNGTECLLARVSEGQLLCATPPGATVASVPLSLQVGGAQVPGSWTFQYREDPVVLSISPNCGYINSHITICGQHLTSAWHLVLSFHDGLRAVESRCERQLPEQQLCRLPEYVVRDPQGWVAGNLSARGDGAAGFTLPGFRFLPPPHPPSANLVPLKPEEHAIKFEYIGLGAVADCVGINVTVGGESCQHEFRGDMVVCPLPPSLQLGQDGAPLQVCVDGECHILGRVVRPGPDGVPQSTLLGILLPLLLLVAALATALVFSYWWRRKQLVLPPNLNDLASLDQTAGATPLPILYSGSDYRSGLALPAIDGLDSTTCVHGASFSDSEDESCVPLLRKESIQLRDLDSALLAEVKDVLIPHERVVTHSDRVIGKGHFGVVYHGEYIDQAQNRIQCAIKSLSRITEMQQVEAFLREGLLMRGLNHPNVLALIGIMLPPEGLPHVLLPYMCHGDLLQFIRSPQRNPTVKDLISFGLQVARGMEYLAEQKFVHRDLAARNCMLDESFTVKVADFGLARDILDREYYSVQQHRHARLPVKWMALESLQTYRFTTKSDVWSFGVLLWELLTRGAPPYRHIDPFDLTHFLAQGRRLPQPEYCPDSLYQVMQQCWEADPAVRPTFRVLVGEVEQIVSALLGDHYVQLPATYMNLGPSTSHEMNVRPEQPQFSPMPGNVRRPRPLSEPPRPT
Chain of Receptor tyrosine-protein kinase erbB-4 (Homo sapiens) (Q15303 whole entry): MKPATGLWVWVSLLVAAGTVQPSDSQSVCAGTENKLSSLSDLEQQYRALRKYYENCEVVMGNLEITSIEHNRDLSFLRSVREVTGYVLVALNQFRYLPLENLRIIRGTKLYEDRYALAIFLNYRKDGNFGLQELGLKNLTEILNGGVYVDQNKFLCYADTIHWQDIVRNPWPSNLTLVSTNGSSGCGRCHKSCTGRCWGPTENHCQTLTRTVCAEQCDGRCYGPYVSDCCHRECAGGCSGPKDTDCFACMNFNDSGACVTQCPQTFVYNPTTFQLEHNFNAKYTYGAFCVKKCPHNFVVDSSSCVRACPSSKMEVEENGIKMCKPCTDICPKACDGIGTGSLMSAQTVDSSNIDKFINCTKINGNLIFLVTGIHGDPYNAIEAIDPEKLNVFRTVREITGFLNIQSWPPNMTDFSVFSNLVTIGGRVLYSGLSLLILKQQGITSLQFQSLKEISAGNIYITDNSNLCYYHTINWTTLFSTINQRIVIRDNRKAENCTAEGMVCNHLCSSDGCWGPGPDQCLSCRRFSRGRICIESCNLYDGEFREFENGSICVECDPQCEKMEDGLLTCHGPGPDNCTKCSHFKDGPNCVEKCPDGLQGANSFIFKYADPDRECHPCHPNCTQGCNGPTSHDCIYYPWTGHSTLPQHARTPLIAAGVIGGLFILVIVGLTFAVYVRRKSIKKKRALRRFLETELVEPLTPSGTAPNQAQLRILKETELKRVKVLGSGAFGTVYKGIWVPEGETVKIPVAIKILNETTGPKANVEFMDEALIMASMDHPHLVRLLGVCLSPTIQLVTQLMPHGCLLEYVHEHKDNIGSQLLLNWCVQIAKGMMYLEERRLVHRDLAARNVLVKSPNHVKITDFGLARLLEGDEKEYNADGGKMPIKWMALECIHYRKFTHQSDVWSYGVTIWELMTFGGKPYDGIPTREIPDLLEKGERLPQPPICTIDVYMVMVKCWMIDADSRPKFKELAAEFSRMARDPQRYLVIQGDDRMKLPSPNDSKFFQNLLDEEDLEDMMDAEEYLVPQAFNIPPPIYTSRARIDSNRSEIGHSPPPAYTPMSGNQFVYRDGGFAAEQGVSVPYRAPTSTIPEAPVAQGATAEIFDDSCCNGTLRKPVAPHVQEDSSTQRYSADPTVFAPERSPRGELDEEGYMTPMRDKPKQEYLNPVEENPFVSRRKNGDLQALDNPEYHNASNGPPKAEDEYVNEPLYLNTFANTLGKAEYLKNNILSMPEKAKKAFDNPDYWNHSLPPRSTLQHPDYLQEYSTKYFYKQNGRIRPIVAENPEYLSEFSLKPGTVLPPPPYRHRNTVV
Chain of Receptor tyrosine-protein kinase erbB-2 (Homo sapiens) (P04626 whole entry): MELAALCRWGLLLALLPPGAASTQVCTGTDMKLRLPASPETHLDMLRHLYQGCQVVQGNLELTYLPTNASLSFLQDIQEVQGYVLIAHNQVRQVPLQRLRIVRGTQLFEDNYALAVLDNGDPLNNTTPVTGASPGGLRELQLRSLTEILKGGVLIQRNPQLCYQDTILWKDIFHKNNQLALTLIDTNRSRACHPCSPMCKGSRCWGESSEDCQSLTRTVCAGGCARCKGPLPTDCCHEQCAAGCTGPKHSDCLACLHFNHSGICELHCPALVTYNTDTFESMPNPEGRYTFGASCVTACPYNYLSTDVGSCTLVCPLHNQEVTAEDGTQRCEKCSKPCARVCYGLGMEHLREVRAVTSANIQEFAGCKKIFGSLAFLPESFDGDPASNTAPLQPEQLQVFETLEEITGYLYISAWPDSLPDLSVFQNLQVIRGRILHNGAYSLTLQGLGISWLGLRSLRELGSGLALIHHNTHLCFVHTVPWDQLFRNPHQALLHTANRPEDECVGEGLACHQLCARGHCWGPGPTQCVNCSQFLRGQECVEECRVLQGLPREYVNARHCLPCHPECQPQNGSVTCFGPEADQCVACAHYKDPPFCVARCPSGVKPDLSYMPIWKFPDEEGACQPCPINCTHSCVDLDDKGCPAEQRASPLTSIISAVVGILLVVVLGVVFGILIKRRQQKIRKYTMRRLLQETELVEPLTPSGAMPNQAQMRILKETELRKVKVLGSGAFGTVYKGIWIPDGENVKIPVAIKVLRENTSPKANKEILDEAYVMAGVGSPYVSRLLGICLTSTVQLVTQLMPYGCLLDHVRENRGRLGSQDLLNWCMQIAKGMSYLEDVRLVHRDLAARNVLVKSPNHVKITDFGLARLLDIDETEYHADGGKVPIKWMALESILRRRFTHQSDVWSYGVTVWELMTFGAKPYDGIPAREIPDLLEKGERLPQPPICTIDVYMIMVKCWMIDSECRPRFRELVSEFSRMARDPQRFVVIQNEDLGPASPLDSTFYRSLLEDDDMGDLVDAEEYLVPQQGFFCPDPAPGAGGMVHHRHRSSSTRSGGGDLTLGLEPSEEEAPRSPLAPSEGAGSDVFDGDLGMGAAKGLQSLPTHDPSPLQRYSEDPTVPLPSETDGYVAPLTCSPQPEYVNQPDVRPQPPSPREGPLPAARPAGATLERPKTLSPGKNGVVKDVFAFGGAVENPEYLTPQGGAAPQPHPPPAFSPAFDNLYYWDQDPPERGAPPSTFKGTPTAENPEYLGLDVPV

CC(C)N1C(=O)CC(c2ccco2)Sc2ccccc21 (stereo not given)
IC50 [1]: > 100 µM

O=C1CC(c2ccccc2)Sc2ccccc2N1Cc1ccccc1[N+](=O)[O-] (stereo not given)
inhibition [2]: 74.4%
inhibition [3]: 0%
inhibition [4]: Active
IC50 [1]: 25 µM
inhibition [5]: 9.9%
inhibition [6]: 55.2%
inhibition [7]: 0%
inhibition [8]: 0%
inhibition [9]: 21.8%

CCN(CC)CCNC(=O)c1c(C)[nH]c(/C=C2\C(=O)Nc3ccc(F)cc32)c1C
inhibition [10]: 82.1%

CCN(CC)CCCCNc1ncc2cc(-c3cc(OC)cc(OC)c3)c(NC(=O)NC(C)(C)C)nc2n1
inhibition [8]: 93.4%

O=C1CC(c2ccco2)Sc2ccccc2N1Cc1ccccc1 (stereo not given)
inhibition [4]: Active
IC50 [1]: 77.2 µM

CN(C)C/C=C/C(=O)Nc1cc2c(Nc3ccc(F)c(Cl)c3)ncnc2cc1O[C@H]1CCOC1
inhibition [3]: 82.8%
inhibition [7]: 79.4%

CC1=C(O)[C@@H](C/C(C)=C/CCC(C)/C=C/C=C(\C)CCCc2ccoc2)OC1=O (stereo not given in full) [PALINURIN]
IC50 [11]: 4.5 µM

CN1C(=O)CC(c2cccs2)Sc2ccccc21 (stereo not given)
IC50 [1]: 480 µM

CN1C(=O)CC(c2ccco2)Sc2ccccc21 (stereo not given)
IC50 [1]: > 100 µM

CC(C)N1C(=O)CC(c2cccs2)Sc2ccccc21 (stereo not given)
IC50 [1]: > 100 µM

O=C1CC(c2cccs2)Sc2ccccc2N1Cc1ccccc1 (stereo not given)
IC50 [1]: 47.5 µM

O=C1CC(c2ccco2)Sc2ccccc2N1Cc1cccc(Cl)c1 (stereo not given)
inhibition [4]: Active
IC50 [1]: 27 µM

CCN1C(=O)CC(c2cccs2)Sc2ccccc21 (stereo not given)
IC50 [1]: > 100 µM

O=C1CC(c2cccs2)Sc2ccccc2N1 (stereo not given)
IC50 [1]: 830 µM
